In brackets after ≈: the same amount, converted by molar mass. Activity calls are given as the source filed them. The rule behind the calls is not given here.
Key:
[1] = Inhibition of Hedgehog signaling pathway in mouse C3H10T1/2 cells assessed as reduction in oxysterol-induced Gli1 mRNA expression after 24 hrs by q-PCR analysis; type: cell-based; details: C3H 10T1/2, 24 h
[2] = target: T1, Vitamin D3 receptor (Mus musculus) (UniProt P48281); experiment: Activation of VDR in mouse ASZ001 cells assessed as change in Cyp24A1 mRNA expression at 5 uM after 48 hrs by q-PCR analysis relative to control; type: cell-based
T1 sequence (whole entry): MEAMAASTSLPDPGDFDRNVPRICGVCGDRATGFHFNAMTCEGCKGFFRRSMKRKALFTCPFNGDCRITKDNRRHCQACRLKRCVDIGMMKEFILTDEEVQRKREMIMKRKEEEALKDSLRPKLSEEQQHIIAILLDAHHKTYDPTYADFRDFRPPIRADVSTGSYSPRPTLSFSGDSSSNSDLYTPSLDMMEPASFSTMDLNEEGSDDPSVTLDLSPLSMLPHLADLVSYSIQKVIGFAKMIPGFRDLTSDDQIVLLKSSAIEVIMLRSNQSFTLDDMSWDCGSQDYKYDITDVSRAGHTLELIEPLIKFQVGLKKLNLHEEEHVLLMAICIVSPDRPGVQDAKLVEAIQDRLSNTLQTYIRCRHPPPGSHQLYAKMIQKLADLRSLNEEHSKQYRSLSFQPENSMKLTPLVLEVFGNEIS

[3] = Inhibition of Hedgehog signaling pathway in mouse ASZ001 cells assessed as reduction in […] Gli1 mRNA expression after 48 hrs by q-PCR analysis; type: cell-based; details: ASZ001, 48 h
[4] = target: T1, Vitamin D3 receptor (Mus musculus); experiment: Activation of VDR in mouse C3H10T1/2 cells assessed as change in Cyp24A1 mRNA expression at 5 uM after 24 hrs by q-PCR analysis relative to control; type: cell-based
[5] = species: Mus musculus; experiment: Inhibition of Hedgehog signaling pathway in mouse C3H10T1/2 cells assessed as residual oxysterol-induced Gli1 mRNA expression at 5 uM after 24 hrs by q-PCR analysis relative to oxysterol alone
[6] = Clearance in human liver microsomes assessed per mg protein at 1 uM by LC-MS/MS analysis
[7] = Kinetic solubility of the compound in pH 7.4 phosphate buffered saline; type: physicochemical; details: read-out: Kinetic_solubility
Outline: (§1)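 Kinetic solubility was run in PBS at pH 4.0 and at pH 7.4 under a standard contract protocol. Compound concentration was measured by LC-MS/MS.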

[8] = Half life in human liver microsomes at 1 uM by LC-MS/MS analysis
[9] = Kinetic solubility of the compound in pH 4 phosphate buffered saline; type: physicochemical; details: read-out: Kinetic_solubility; outline: as §1
[10] = Inhibition of Hedgehog signaling pathway in VDR-deficient mouse C3H10T1/2 cells assessed as reduction in oxysterol-induced Gli1 mRNA expression after 24 hrs by q-PCR analysis; details: C3H 10T1/2, 24 h
[11] = species: Mus musculus; experiment: Inhibition of Hedgehog signaling pathway in VDR-deficient mouse C3H10T1/2 cells assessed as change in CYP24A1 mRNA expression at 1 uM after 24 hrs by q-PCR analysis; set-up: scale not given: the % may be the effect or the level left
[12] = target: T2, Vitamin D3 receptor (Mus musculus, UniProt P48281); experiment: Activation of VDR in mouse ASZ001 cells assessed as change in Cyp24A1 mRNA expression after 48 hrs by q-PCR analysis; type: cell-based
T2 sequence (P48281 whole entry): T1 sequence (whole entry)
Outline: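 In ASZ001 cells, full dose-response Cyp24A1 mRNA measurement by qPCR was done relative to DMSO control (1.0). EC50 values are mean ± SEM of at least two separate experiments performed in triplicate.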

[13] = target: T1, Vitamin D3 receptor (Mus musculus); experiment: Activation of VDR in mouse ASZ001 cells assessed as change in Cyp24A1 mRNA expression at 1 uM after 48 hrs by q-PCR analysis relative to control; type: cell-based
[14] = system: Medulloblastoma cell; experiment: Antiproliferative activity against medulloblastoma cells derived from conditional patched knockout mouse after 48 hrs by [3H]-thymidine incorporation assay; type: functional
Outline: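 Primary tumour cells from Math1-Cre;Ptc fl/fl medulloblastoma were isolated and cultured in vitro, then incubated with analogue for 48 h in a proliferation assay. GI50 is mean ± SEM of at least two separate experiments performed in triplicate.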

[15] = target: T1, Vitamin D3 receptor (Mus musculus); experiment: Activation of VDR in mouse ASZ001 cells assessed as change in Cyp24A1 mRNA expression at 2.5 uM after 48 hrs by q-PCR analysis relative to control; type: cell-based
[16] = species: Mus musculus; experiment: Inhibition of Hedgehog signaling pathway in Sufu-deficient mouse C3H10T1/2 cells assessed as change in CYP24A1 mRNA expression at 5 uM after 24 hrs by q-PCR analysis; set-up: scale not given: the % may be the effect or the level left
[17] = Inhibition of Hedgehog signaling pathway in Sufu-deficient mouse C3H10T1/2 cells assessed as reduction in oxysterol-induced Gli1 mRNA expression after 24 hrs by q-PCR analysis; details: C3H 10T1/2, 24 h
[18] = species: Mus musculus; experiment: Inhibition of Hedgehog signaling pathway in Sufu-deficient mouse C3H10T1/2 cells assessed as reduction in oxysterol-induced Gli1 mRNA expression at 5 uM after 24 hrs by q-PCR analysis
[19] = species: Mus musculus; experiment: Inhibition of Hedgehog signaling pathway in VDR-deficient mouse C3H10T1/2 cells assessed as reduction in oxysterol-induced Gli1 mRNA expression at 5 uM after 24 hrs by q-PCR analysis
[20] = species: Mus musculus; experiment: Inhibition of Hedgehog signaling pathway in VDR-deficient mouse C3H10T1/2 cells assessed as change in CYP24A1 mRNA expression at 5 uM after 24 hrs by q-PCR analysis; set-up: scale not given: the % may be the effect or the level left
[21] = species: Mus musculus; experiment: Inhibition of Hedgehog signaling pathway in Sufu-deficient mouse C3H10T1/2 cells assessed as reduction in oxysterol-induced Gli1 mRNA expression at 1 uM after 24 hrs by q-PCR analysis

Row | SMILES | IC50 [1] | Activity [2] | IC50 [3] | Activity [4] | % Gli1 activity [5] | CLH [6] | solubility kinetic [7] | half-life at 1 µM ([8]; liver microsomes) | solubility kinetic [9] | EC50 [12] | GI50 [14] | other results
1 | CC(C)CCC[C@@H](C)[C@H]1CC[C@H]2[C@@H](NCc3ccc(O)cc3)CCC[C@]12C | 3100 nM | 1.1% | 300 nM | 24% | 4.6% |  |  |  |  |  |  | 
2 | CC(C)CCC[C@@H](C)[C@H]1CC[C@H]2[C@@H](NC(=O)c3cccc(O)c3)CCC[C@]12C |  |  |  |  |  | < 3 | 0.68 µg/mL (≈ 1.76 µM) | > 231 min | 0.27 µg/mL (≈ 0.7 µM) |  |  | 
3 | CCC(CC)(c1ccc(OCC(O)CO)c(C)c1)c1ccc(OCC(O)C(C)(C)C)c(C)c1 (centres undefined) [LG-190178] | 0.25 nM |  | 0.23 nM |  |  |  |  |  |  | 7.7 nM |  | IC50 [10]: 1900 nM; Activity [11]: 250%; Activity [13]: 13000%
4 | COc1cccc(N[C@H]2CCC[C@]3(C)[C@@H]([C@H](C)CCCC(C)C)CC[C@@H]23)c1 |  |  |  | 1.9% | 110% |  |  |  |  |  |  | 
5 | COC(C)(C)CCC[C@@H](C)[C@H]1CC[C@H]2[C@@H](OC(=O)c3cccc(O)c3)CCC[C@]12C | 1600 nM | 14% | 1000 nM | 14% | 0.7% | 15 | 0.0023 µg/mL (≈ 0.00552 µM) |  | 0.0027 µg/mL (≈ 0.00648 µM) | > 10000 nM |  | half-life at 1 µM ([8]; microsomes): 49 min
6 | CC(C)CCC[C@@H](C)[C@H]1CC[C@H]2[C@H](Nc3ccc(O)cc3)CCC[C@]12C |  |  |  |  |  | < 3 | 0.00026 µg/mL (≈ 0.000727 µM) | > 231 min | 0.00075 µg/mL (≈ 0.0021 µM) |  | 2100 nM | 
7 | C[C@H](CCCC(C)(C)O)[C@H]1CC[C@H]2[C@@H](OC(=O)c3cccc(O)c3)CCC[C@]12C | 1600 nM | > 30000% | 400 nM | 27000% | 2.9% | 15 | 0.031 µg/mL (≈ 0.077 µM) | 47 min | 0.048 µg/mL (≈ 0.119 µM) | 400 nM | > 10000 nM | 
8 | C[C@H](CCCC(C)(C)O)[C@H]1CC[C@H]2[C@H](CNc3cccc(O)c3)CCC[C@]12C | 1700 nM | 8.4% | 1300 nM | 34% | 4.1% |  |  |  |  | > 10000 nM | 1600 nM | 
9 | COc1ccc(N[C@H]2CCC[C@]3(C)[C@@H]([C@H](C)CCCC(C)C)CC[C@@H]23)cc1 |  |  |  | 2.4% | 73% |  |  |  |  |  |  | 
10 | CC(C)CCC[C@@H](C)[C@H]1CC[C@H]2[C@H](CNc3ccc(O)cc3)CCC[C@]12C | 600 nM |  | 600 nM | 8.9% | 1.9% | < 3 | 0.0027 µg/mL (≈ 0.00727 µM) |  | 0.00013 µg/mL (≈ 0.00035 µM) |  | 2100 nM | half-life at 1 µM ([8]; microsomes): > 231 min; Activity [15]: 5.8%
11 | C=C1CC[C@H](O)C/C1=C/C=C1\CCC[C@]2(C)[C@@H]([C@H](C)CCCC(C)C)CC[C@@H]12 [CHOLECALCIFEROL] |  |  |  |  |  |  |  |  |  | 900 nM | 5800 nM | IC50 [10]: 4500 nM; Activity [16]: 2.9%; IC50 [17]: > 10000 nM; inhibition [18]: inactive; inhibition [19]: inactive; Activity [20]: 5.5%
12 | CC(C)CCC[C@@H](C)[C@H]1CC[C@H]2[C@@H](Nc3ccc(O)cc3)CCC[C@]12C | 400 nM |  |  | 45% |  | 12 | 0.0026 µg/mL (≈ 0.00727 µM) | 57 min | 0.00062 µg/mL (≈ 0.00173 µM) |  |  | IC50 [10]: 3900 nM; Activity [16]: 1.2%; IC50 [17]: 3100 nM; Hedgehog inhibition activity call (active/not active) [18]: inactive; inhibition [19]: inactive; Activity [20]: 8.1%
13 | C[C@H](CCCC(C)(C)O)[C@H]1CC[C@H]2[C@H](CNc3ccc(O)cc3)CCC[C@]12C | 400 nM | 140% | 500 nM | 6.1% | 5.6% |  |  |  |  | 1300 nM |  | 
14 | CS(=O)(=O)c1ccc(C(=O)Nc2ccc(Cl)c(-c3ccccn3)c2)c(Cl)c1 [VISMODEGIB] | 82 nM |  | 40 nM |  | 0.9% |  |  |  |  |  |  | inhibition [21]: inactive; Hedgehog inhibition activity call (active/not active) [18]: Active
15 | CC(C)CCC[C@@H](C)[C@H]1CC[C@H]2[C@@H](OC(=O)c3cccc(O)c3)CCC[C@]12C |  |  |  |  |  | < 3 | 0.67 µg/mL (≈ 1.73 µM) | > 231 min | 0.16 µg/mL (≈ 0.414 µM) |  | > 10000 nM | 
16 | COC(C)(C)CCC[C@@H](C)[C@H]1CC[C@H]2[C@H](CNc3cccc(O)c3)CCC[C@]12C | 1100 nM | 2400% | 700 nM | 27% | 3.7% | 16 | 0.12 µg/mL (≈ 0.299 µM) | 43 min | 0.06 µg/mL (≈ 0.149 µM) | 600 nM |  | 
17 | COC(C)(C)CCC[C@@H](C)[C@H]1CC[C@H]2[C@@H](Nc3cccc(O)c3)CCC[C@]12C | 2300 nM | 11000% | 600 nM | 89% | 3.3% | < 3 | 0.014 µg/mL (≈ 0.0361 µM) | > 231 min | 0.017 µg/mL (≈ 0.0439 µM) | 700 nM |  | 
18 | C[C@H](CCCC(C)(C)O)[C@H]1CC[C@H]2[C@@H](Nc3cccc(O)c3)CCC[C@]12C | 1300 nM | > 30000% | 100 nM | > 30000% | 5.9% |  |  |  |  | 100 nM | 5300 nM | 
19 | CC(C)CCC[C@@H](C)[C@H]1CC[C@H]2[C@H](CNc3cccc(O)c3)CCC[C@]12C | 3800 nM |  | 1200 nM | 13% | 13% |  |  |  |  |  |  | Activity [15]: 7.8%
20 | CC(C)CCC[C@@H](C)[C@H]1CC[C@H]2[C@@H](Nc3ccccc3)CCC[C@]12C |  |  |  | 1.2% | 98% |  |  |  |  |  |  | 
21 | C[C@H](CCCC(C)(C)O)[C@H]1CC[C@H]2[C@@H](Nc3ccc(O)cc3)CCC[C@]12C | 890 to 900 nM | > 30000% | 200 nM | 15000% | 11% |  | 0.0042 µg/mL (≈ 0.0112 µM) |  | 2.4 µg/mL (≈ 6.42 µM) | 600 nM | 2200 nM | IC50 [10]: 4900 nM; Activity [16]: 51%; IC50 [17]: 2900 nM; Hedgehog inhibition activity call (active/not active) [18]: inactive; inhibition [19]: inactive; Activity [20]: 140%
22 | CC(C)CCC[C@@H](C)[C@H]1CC[C@H]2[C@@H](Nc3ccc4c(c3)OCO4)CCC[C@]12C |  |  |  | 6.1% | 110% |  |  |  |  |  |  | 

Reference: ChEMBL document CHEMBL4382241, “Synthesis and evaluation of third generation vitamin D3 analogues as inhibitors of Hedgehog signaling” (Eur J Med Chem, 2019)
